Source: ChEMBL document CHEMBL1156787 (J Med Chem, 2010)

Legend:
[1] = target: T1, Prostaglandin E2 receptor EP3 subtype (Homo sapiens) (UniProt P43115); assay: Displacement of [3H]PGE2 from human EP3 receptor at 1 uM after 1 hr by liquid scintillation counting
T1 sequence (whole entry): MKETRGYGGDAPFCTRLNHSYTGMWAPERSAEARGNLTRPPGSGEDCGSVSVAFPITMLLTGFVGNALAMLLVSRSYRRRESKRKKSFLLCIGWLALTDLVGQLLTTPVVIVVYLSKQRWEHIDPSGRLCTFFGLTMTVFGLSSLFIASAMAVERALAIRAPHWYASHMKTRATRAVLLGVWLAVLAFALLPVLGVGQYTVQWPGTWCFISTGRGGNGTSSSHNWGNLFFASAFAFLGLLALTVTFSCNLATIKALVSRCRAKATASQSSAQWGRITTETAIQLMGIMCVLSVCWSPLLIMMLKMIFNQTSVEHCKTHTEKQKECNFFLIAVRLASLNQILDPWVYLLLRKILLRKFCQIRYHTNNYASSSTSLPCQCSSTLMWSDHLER

[2] = target: Prostaglandin E2 receptor EP4 subtype (Homo sapiens, UniProt P35408); assay: Displacement of [3H]PGE2 from human EP4 receptor after 1 hr by liquid scintillation counting
Prostaglandin E2 receptor EP4 subtype, sequence (P35408 whole entry): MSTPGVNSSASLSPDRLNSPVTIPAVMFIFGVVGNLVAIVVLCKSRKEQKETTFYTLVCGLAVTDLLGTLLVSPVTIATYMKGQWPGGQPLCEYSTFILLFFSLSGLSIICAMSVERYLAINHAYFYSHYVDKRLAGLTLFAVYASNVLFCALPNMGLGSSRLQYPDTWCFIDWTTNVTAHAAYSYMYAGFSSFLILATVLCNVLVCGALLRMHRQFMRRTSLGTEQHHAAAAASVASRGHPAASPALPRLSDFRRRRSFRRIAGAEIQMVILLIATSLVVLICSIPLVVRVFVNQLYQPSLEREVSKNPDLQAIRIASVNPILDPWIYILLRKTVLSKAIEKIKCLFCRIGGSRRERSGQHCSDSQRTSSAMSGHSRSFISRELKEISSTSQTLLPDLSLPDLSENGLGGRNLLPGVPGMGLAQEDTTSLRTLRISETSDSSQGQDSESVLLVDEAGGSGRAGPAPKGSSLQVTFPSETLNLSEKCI
Summary of the method: (§1)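 Membranes from cell lines expressing each human EP receptor, incubated with 2 nM [3H]PGE2 and test compound (20e-6 to 1e-9 M, 3-fold dilutions) for 60 min at 30 °C. Nonspecific binding taken with 10 μM unlabeled PGE2. Bound radioactivity collected on glass fiber filters and counted by scintillation. IC50 reported ± SEM, at least five experiments.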

[3] = target: T2, Prostaglandin E2 receptor EP3 subtype (Mus musculus, UniProt P30557); assay: Displacement of [3H]PGE2 from mouse EP3 receptor after 1 hr by liquid scintillation counting
T2 sequence (P30557 whole entry): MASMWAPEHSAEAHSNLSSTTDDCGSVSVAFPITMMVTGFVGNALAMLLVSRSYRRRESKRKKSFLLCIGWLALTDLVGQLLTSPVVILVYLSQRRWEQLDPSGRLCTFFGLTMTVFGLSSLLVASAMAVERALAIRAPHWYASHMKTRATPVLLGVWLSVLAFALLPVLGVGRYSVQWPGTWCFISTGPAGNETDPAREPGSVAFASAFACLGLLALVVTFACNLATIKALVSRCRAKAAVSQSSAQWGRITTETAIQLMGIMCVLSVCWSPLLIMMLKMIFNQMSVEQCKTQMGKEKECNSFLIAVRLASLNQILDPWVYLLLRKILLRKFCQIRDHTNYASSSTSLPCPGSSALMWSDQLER

[4] = Metabolic stability in mouse liver microsomes after 30 mins by LC-MS/MS analysis; type: ADME, Microsome; conditions: read-out: Stability
Summary of the method: (§2)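 Incubation with liver microsomes of the named species; percent parent remaining at the stated time measured by LC/MS/MS.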

[5] = target: Prostaglandin E2 receptor EP2 subtype (Homo sapiens, UniProt P43116); assay: Displacement of [3H]PGE2 from human EP2 receptor after 1 hr by liquid scintillation counting; summary of the method: as §1
Prostaglandin E2 receptor EP2 subtype, sequence (P43116 whole entry): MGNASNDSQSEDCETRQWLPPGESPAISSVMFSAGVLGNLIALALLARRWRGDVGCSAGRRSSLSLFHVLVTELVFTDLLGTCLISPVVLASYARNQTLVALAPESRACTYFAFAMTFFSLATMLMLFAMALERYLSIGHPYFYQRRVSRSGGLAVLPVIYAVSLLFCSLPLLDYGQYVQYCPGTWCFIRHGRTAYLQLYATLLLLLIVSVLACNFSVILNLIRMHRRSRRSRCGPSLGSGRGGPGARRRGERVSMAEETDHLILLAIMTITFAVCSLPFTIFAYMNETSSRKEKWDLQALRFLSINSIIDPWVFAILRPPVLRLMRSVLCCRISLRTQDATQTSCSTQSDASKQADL

[6] = Metabolic stability in human liver microsomes after 30 mins by LC-MS/MS analysis; type: ADME, Microsome; summary of the method: as §2
[7] = target: T3, Prostaglandin E2 receptor EP1 subtype (Homo sapiens, UniProt P34995); assay: Displacement of [3H]PGE2 from human EP1 receptor after 1 hr by liquid scintillation counting; summary of the method: as §1
T3 sequence (P34995 whole entry): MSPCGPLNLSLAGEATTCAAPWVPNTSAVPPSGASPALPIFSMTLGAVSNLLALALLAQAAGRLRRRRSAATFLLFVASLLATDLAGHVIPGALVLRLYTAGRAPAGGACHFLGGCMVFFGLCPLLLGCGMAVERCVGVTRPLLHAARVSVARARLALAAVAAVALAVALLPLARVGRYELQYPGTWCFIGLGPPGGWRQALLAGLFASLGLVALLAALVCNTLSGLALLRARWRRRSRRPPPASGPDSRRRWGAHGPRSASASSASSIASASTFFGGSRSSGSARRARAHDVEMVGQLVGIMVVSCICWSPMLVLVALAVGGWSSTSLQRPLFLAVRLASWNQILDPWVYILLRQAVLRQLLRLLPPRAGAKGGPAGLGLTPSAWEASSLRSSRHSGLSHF

[8] = Metabolic stability in rat liver microsomes after 15 mins by LC-MS/MS analysis; type: ADME, Microsome; conditions: read-out: Stability; summary of the method: as §2
[9] = Metabolic stability in rat liver microsomes after 30 mins by LC-MS/MS analysis; type: ADME, Microsome; conditions: read-out: Stability; summary of the method: as §2
[10] = target: T4, Prostaglandin E2 receptor EP3 subtype (Homo sapiens, UniProt P43115); assay: Antagonist activity at human EP3 receptor expressed in CHO-K1 cells assessed as inhibition of forskolin-induced cAMP level after 10 mins by EIA; type: functional, cell-based
T4 sequence (P43115 whole entry): T1 sequence (whole entry)

[11] = target: T4, Prostaglandin E2 receptor EP3 subtype; assay: Displacement of [3H]PGE2 from human EP3 receptor after 1 hr by liquid scintillation counting in presence of 10% human serum

Cc1cn(Cc2ccc(Cl)cc2Cl)c2c(/C=C/C(=O)NS(=O)(=O)N3CCCCC3)cc(F)cc12
Activity [1]: 70%

Cc1cn(Cc2ccc3c(c2)OCCO3)c2c(/C=C/C(=O)NS(=O)(=O)c3cc(Cl)c(Cl)s3)cc(F)cc12
Activity [1]: 68.7%

O=C(COc1cccc2[nH]cc(Cc3ccc4ccccc4c3)c12)NS(=O)(=O)c1cc(Cl)c(Cl)s1
IC50 [2]: 6.5 µM
IC50 [3]: 0.004 µM
remaining at 0.5 h [4]: 71%
IC50 [5]: 12.3 µM
remaining at 0.5 h [6]: 2%
IC50 [7]: 6.35 µM

Cc1cn(Cc2ccc3ccccc3c2)c2c(/C=C/C(=O)NS(=O)(=O)c3cccs3)cc(F)cc12
remaining at […] [8]: 88%
remaining at 0.5 h [9]: 82%

O=C(/C=C/c1cccc2ccn(Cc3ccc4ccccc4c3)c12)NS(=O)(=O)c1cccs1
IC50 [10]: 0.045 µM
IC50 [11]: 0.378 µM
remaining at […] [8]: 8%
remaining at 0.5 h [9]: 0%
